Bioassay records (PubChem BioAssay)
UPR CHOP act = activators of apoptotic CHOP UPR arm, primary screen, cell-based, CHO-CHOP luciferase reporter, luminescence, uHTS; UPR activation; percent of tunicamycin response over DMSO baseline; activation, % at 10 µM; 330,000 tested, 0.34% active;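 active = at 10 µM dose, activation of 40% or more, normalized to positive control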
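Evaluation: % reporter activation, DMSO baseline versus tunicamycin full activation; System: CHO-CHOP luciferase reporter cell line; Input: 500 cells/well; Incubation: 6 h compound treatment, 37 °C; Measured by: Steady-Glo luciferase luminescence; Dosing: one dose, 10 µM in 0.5% DMSO; Buffer or medium: F12 medium, 10% FBS; Benchmarks: positive tunicamycin 10 µg/mL, negative DMSO alone.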
TbMetRS inhib = T. brucei MetRS inhibitors, primary screen, biochemical, luminescence. inhibition, % at 11.9 µM. AID 624268, 2012. purified T. brucei MetRS, ATP depletion, Kinase-Glo luminescence. 360,000 tested, 0.4% active. methionyl-tRNA synthetase (Trypanosoma brucei brucei);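 active = inhibition above a per-plate cutoff of the control wells' mean inhibition plus 3 SD, cut at about 5.5% in these data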
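Dosing: 11.9 µM single point; system: parasite MetRS enzyme; technique: luminescence of leftover ATP; times: 15 min enzyme-compound preincubation, 2 h reaction, 10 min detection, 25 °C; replicates: each compound tested once; read-out basis: percent inhibition relative to median high and low control wells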
XBP1 UPR activ = activators of adaptive XBP1 UPR arm, primary screen, cell-based, CHO-XBP1 luciferase reporter, luminescence, uHTS. IRE1-XBP1 UPR activation; percent of tunicamycin response, DMSO as zero. activation, % at 20 µM. 330,000 tested, 0.33% active. AID 463104, 2010;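 active = versus positive control, 20 µM dose yields 30% or more activation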
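Material: CHO-XBP1 cells stably carrying IRE1-XBP1-driven luciferase reporter | Medium: F12 with 10% serum | Compound dosing: 20 µM single concentration, DMSO 1% | Incubation: Overnight seeding at 37 °C, 6 h compound treatment at 37 °C | Detection: Steady-Glo luminescence read | Read-out basis: % activation of reporter signal versus tunicamycin and DMSO controls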
V-ATPase pH = regulators of yeast V-ATPase proton pumping, primary screen, pHLuorin cytosolic pH fluorescence | S. cerevisiae | response, % at 10 µM | 350,000 tested, 0.37% active; in the data active = response mostly above about 7.3%, no sharp cut-off; inactive = mostly below about 5.4%; also: actives read high
CHOP inhibitor = inhibitors of CHOP promoter induction, primary screen, cell-based, unfolded protein response, luciferase reporter; CHO-K1 CHOP-promoter luciferase, tunicamycin-induced, 15-18 h; inhibition, % at 10 µM; 220,000 tested, 3.8% active; AID 2732, 2010;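 active = compounds that reduced the stress-induced luciferase reporter signal by more than about 70% of percent inhibition, limit read from the data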
CHOP inh conf = retest of CHOP induction inhibitors, confirmation, cell-based. shares compounds with CHOP inhibitor. CHO-CHOP promoter luciferase reporter, tunicamycin-induced, luminescence. inhibition, % at 10 µM. 2,100 tested, 45% active. AID 504437, 2011;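 active = mean of three repeat readings of reporter signal inhibition above a set limit, cut at about 70% in these data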
Of the large screens only hits and unclear results are named; the others gave an inactive call (follow-up assays come after a bar, where shown). Only a selection was taken, and hits are over-represented in it overall.

Cc1ccc(O)c(C(=O)CC(=O)c2cccc(F)c2)c1	CHOP inhibitor 108 | CHOP inh conf inactive
COc1cc(C2CC(=O)c3c([nH]c(C(=O)OCCOC(C)C)c3C)C2)cc(OC)c1OC (stereo not drawn)	none (no result: CHOP inhibitor)
Cc1c(Br)c([N+](=O)[O-])nn1CC(=O)Nc1ccc(Cc2ccncc2)cc1	none
COc1ccc(S(=O)(=O)N(C)C[C@@H]2OCCCC[C@@H](C)Oc3ccc(NS(=O)(=O)c4cccs4)cc3C(=O)N([C@H](C)CO)C[C@@H]2C)cc1	none (no result: UPR CHOP act, XBP1 UPR activ, CHOP inhibitor)
O=C(NC1CC2CCCC(C1)N2C(=O)Nc1ccc(Cl)c(C(F)(F)F)c1)C1CC1 (stereo not drawn)	none
COc1cccc(-c2nc(CS(=O)CC(=O)NCc3ccccc3Cl)c(C)o2)c1 (stereo not drawn)	none
CNC(=O)NC(=O)C(C)OC(=O)c1oc2ccccc2c1CSc1ccc(Cl)cc1 (stereo not drawn)	CHOP inhibitor 98 | CHOP inh conf 99
O=[N+]([O-])c1c(NCCCO)cc(Sc2nc3ccccc3s2)c2nonc12	CHOP inhibitor 109 | CHOP inh conf 71
CC1(C)CC(Cc2ccc(C(F)(F)F)cn2)N(C(=O)OC(C)(C)C)C1 (stereo not drawn)	none (no result: UPR CHOP act, XBP1 UPR activ, V-ATPase pH, CHOP inhibitor)
Cc1cc(C)c(C)c(OCc2nc(-c3cccnc3)no2)c1	CHOP inhibitor 97 | CHOP inh conf inactive
Cc1ccc(NC(=O)Cn2nc(C(=O)O)c3ccccc3c2=O)cc1S(=O)(=O)N1CCCCCC1	none (no result: UPR CHOP act, XBP1 UPR activ, CHOP inhibitor)
CN(CC(=O)Nc1ccccc1Br)C(=O)CCC1CCCC1	none (no result: CHOP inhibitor)
CCn1cc([N+](=O)[O-])c(C(=O)N2N=C(c3ccc(Cl)c(Cl)c3)CC2c2ccccc2O)n1 (stereo not drawn)	CHOP inhibitor 100.6 | CHOP inh conf 77.9
Cc1cc(C)cc(C(O)c2ncc(-c3ccccc3C(F)(F)F)[nH]2)c1 (stereo not drawn)	none (no result: UPR CHOP act, XBP1 UPR activ, V-ATPase pH, CHOP inhibitor)
Cc1ccc(OCC(O)Cn2c(=N)n(Cc3ccccc3)c3ccccc32)cc1 (stereo not drawn)	CHOP inhibitor 105 | CHOP inh conf inactive
CCC1Cc2[nH]c(=S)[nH]c(=O)c2C(c2ccc(F)cc2)O1 (stereo not drawn)	none (no result: UPR CHOP act, XBP1 UPR activ, V-ATPase pH, CHOP inhibitor)
O=C(Nc1nnc(-c2ccccc2Cl)o1)c1nc2ccccc2s1	CHOP inhibitor 99 | CHOP inh conf inactive
COC(=O)c1c(NC(=O)Cc2ccccc2)sc(C)c1C	none
O=C1c2ccccc2C(=O)N1OS(=O)(=O)c1ccccc1	CHOP inhibitor 108 (no result: UPR CHOP act, TbMetRS inhib, XBP1 UPR activ, V-ATPase pH) | CHOP inh conf inactive
Cc1ccc(O)c(-c2cc(-c3ccccc3C)[nH]n2)c1	CHOP inhibitor 106.2 | CHOP inh conf inactive
O=C(Cc1csc(Nc2nc(=S)[nH]c3ccccc23)n1)N1CCN(c2cccc(Cl)c2)CC1	CHOP inhibitor 103 | CHOP inh conf inactive
COc1ccc2oc3cc(NCCN(C)C)ccc3c(=O)c2c1	none (no result: UPR CHOP act, XBP1 UPR activ, V-ATPase pH, CHOP inhibitor)
O=S(=O)(C/C(=C/CO)S(=O)(=O)c1ccccc1)c1ccccc1	none (no result: CHOP inhibitor) | CHOP inh conf 117.6
CCOC(=O)c1c(CN2CCOCC2)n(-c2ccccc2)c2cc(Br)c(O)cc12	CHOP inhibitor 99 | CHOP inh conf 95
CCOc1ccc(C(=O)NCCN2CCCCC2)c(OCC)c1	none (no result: CHOP inhibitor)
COC(=O)[C@@]12C[C@@H](CC(=O)NCCCCc3ccccc3)C(=O)N(Cc3cccc4ccccc34)C1=CCC(C)(C)C2	none (no result: UPR CHOP act, XBP1 UPR activ, V-ATPase pH, CHOP inhibitor)
CCC1=C(c2ccc(C)cc2)S(=O)(=O)N=C1N1CCC(C(=O)NCCCN2CCCCC2C)CC1 (stereo not drawn)	none (no result: CHOP inhibitor)
Cc1ccc([C@H]2C[C@@H](O)[C@H](n3cc(C4CC4)nn3)CN2C(=O)c2cccs2)cc1	none (no result: UPR CHOP act, XBP1 UPR activ, CHOP inhibitor)
Cc1cc2ncn(-c3ncnc4sc5c(c34)CCC(C)C5)c2cc1C (stereo not drawn)	CHOP inhibitor 97 | CHOP inh conf inactive
COc1ccc(CNc2ncc(-c3ccc(Cl)cc3)n2C)c(OC)c1OC	none (no result: CHOP inhibitor)
O=C(Nc1ccc(OC(F)F)cc1)Nc1cccc(C(F)(F)F)c1	CHOP inhibitor 110 | CHOP inh conf 86
O=C(Nc1ccc(Cl)c(C(F)(F)F)c1)NC1CC2CCCC(C1)N2Cc1ccccc1 (stereo not drawn)	CHOP inhibitor 101.4 (no result: TbMetRS inhib, V-ATPase pH) | CHOP inh conf 97.7
